This is an account of results in ChEMBL document CHEMBL2086291, “Antitumor agent calixarene 0118 targets human galectin-1 as an allosteric inhibitor of carbohydrate binding” (J Med Chem, 2012).

The target in experiment [1] is T1, Galectin-1 (Homo sapiens, UniProt P09382). Kind of experiment: Binding affinity to human [15N]-labelled Galectin-1 by heteronuclear NMR spectroscopy analysis. The essentials:
(§1)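 Uniformly 15N-labeled recombinant human gal-1 was expressed in E. coli BL21(DE3) and dissolved at 1 mg/mL in 20 mM potassium phosphate, pH 7.0, 50 μM EDTA, 95% H2O/5% D2O. Compound was titrated and followed by 1H-15N HSQC, reading resonance broadening and intensity changes. Averaged intensity change was plotted against free ligand, with bound ligand estimated from total gal-1 monomer (60 μM).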

Experiment [2] concerns the target T1, Galectin-1. The experiment can be described thus: Inhibition of FITC-conjugated human Galectin-1binding to CD31+ endothelial cell surface glycans of gal1 -/- mouse at 100 uM after 30 mins by flow cytometry. The essentials:
(§2)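 Splenocytes from gal-1−/− mice, with RBCs lysed in ACK for 5 min on ice. Cells stained with lineage antibodies for 40 min on ice, then given FITC-gal-1 (0.1 or 0.2 μM; FITC:protein labeling ratio 10:1) with or without compound for 30 min on ice. Binding read by multiparameter flow cytometry gated on CD4+, CD8+ and CD31+ cells.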
In general terms: Flow cytometry measures light scatter and fluorescence of single cells or particles in a stream.

For experiment [3], the system named is SQ20B. Kind of experiment: Cytotoxicity against human SQ20B cells assessed as cell viability by MTT assay. The format is functional, cell-based. The essentials: (§3)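 Cells grown as monolayers in RPMI with 10% FCS and 2 mM glutamine at 37 °C, 5% CO2, seeded at 2 × 10^3 cells/well. Then 72 h drug exposure and 48 h wash-out, followed by 0.4 mg/mL MTT for 4 h at 37 °C. Formazan dissolved in DMSO, absorbance read at 560 nm, and IC50 determined per cell line.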
A general note: Tetrazolium dyes change colour on reduction, which living cells bring about.

The test system of experiment [4] is COLO 205. Kind of experiment: Cytotoxicity against human COLO205-R cells assessed as cell viability by MTT assay. The format is functional, cell-based. The essentials: as §3
The target of experiment [5] is T1, Galectin-1. The experiment can be described thus: Inhibition of FITC-conjugated human Galectin-1binding to CD8+ cell surface glycans of gal1 -/- mouse at 20 uM after 30 mins by flow cytometry. In short, it runs like this: as §2
Experiment [6] concerns the target T1, Galectin-1. Kind of experiment: Inhibition of FITC-conjugated human Galectin-1binding to CD31+ endothelial cell surface glycans of gal1 -/- mouse after 30 mins by flow cytometry. The essentials:
as §2

Experiment [7] deals with HT-29. The experiment can be described thus: Cytotoxicity against human HT-29 cells assessed as cell viability by MTT assay. In kind it is functional, cell-based. The essentials:
as §3

Experiment [8] addresses T1, Galectin-1. Kind of experiment: Inhibition of FITC-conjugated human Galectin-1binding to CD4+ cell surface glycans of gal1 -/- mouse at 100 uM after 30 mins by flow cytometry. The essentials:
as §2

Experiment [9] relates to COLO 205. The experiment can be described thus: Cytotoxicity against human COLO205-S cells assessed as cell viability by MTT assay. The format is functional, cell-based. In short, it runs like this:
as §3

Experiment [10] concerns the target T1, Galectin-1. Kind of experiment: Inhibition of lactose binding to human [15N]-labelled Galectin-1 at molar ratio of 1:5 Gal1:compound by heteronuclear NMR spectroscopy analysis.
Experiment [11] concerns the target T1, Galectin-1. The experiment can be described thus: Inhibition of FITC-conjugated human Galectin-1binding to CD4+ cell surface glycans of gal1 -/- mouse after 30 mins by flow cytometry. In short, it runs like this:
as §2

Experiment [12] concerns DU-145. Kind of experiment: Cytotoxicity against human DU145 cells assessed as cell viability by MTT assay. The format is functional, cell-based. In short, it runs like this:
as §3

For experiment [13], the system named is SK-HEP1. The experiment can be described thus: Cytotoxicity against human SKHEP1 cells assessed as cell viability by MTT assay. The format is functional, cell-based. The essentials:
as §3

For experiment [14], the system named is HEp-2. Kind of experiment: Cytotoxicity against human Hep2 cells assessed as cell viability by MTT assay. In kind it is functional, cell-based. The essentials:
as §3

The target in experiment [15] is T1, Galectin-1. The experiment can be described thus: Inhibition of FITC-conjugated human Galectin-1binding to CD31+ endothelial cell surface glycans of gal1 -/- mouse at 20 uM after 30 mins by flow cytometry. The essentials: as §2
Experiment [16] deals with T1, Galectin-1. The experiment can be described thus: Inhibition of FITC-conjugated human Galectin-1binding to CD8+ cell surface glycans of gal1 -/- mouse after 30 mins by flow cytometry. In short, it runs like this: as §2
For experiment [17], the target named is T1, Galectin-1. The experiment can be described thus: Binding affinity to human [15N]-labelled Galectin-1 at 60 uM by heteronuclear NMR spectroscopy analysis. In short, it runs like this: as §1
The target in experiment [18] is T1, Galectin-1. The experiment can be described thus: Inhibition of FITC-conjugated human Galectin-1binding to CD4+ cell surface glycans of gal1 -/- mouse at 20 uM after 30 mins by flow cytometry. The essentials:
as §2

Experiment [19] deals with T1, Galectin-1. The experiment can be described thus: Binding affinity to Galectin-1 in human Jurkat E6-1 cells surface glycans assessed as attenuation of agglutination at 20 uM by morphometric analysis. The format is cell-based. In short, it runs like this:
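Jurkat E6.1 cells (2 × 10^6 per 200 μL RPMI 1640) agglutinated with 1 μM gal-1 and incubated at 22 °C in medium alone or with 20 μM compound. Agglutination imaged by inverted phase microscopy, then digitally quantified by pixel-based morphometric analysis.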

The target in experiment [20] is T1, Galectin-1. The experiment can be described thus: Inhibition of FITC-conjugated human Galectin-1binding to CD8+ cell surface glycans of gal1 -/- mouse at 100 uM after 30 mins by flow cytometry. The essentials: as §2

Structures are written as SMILES. pKd: −log10 of the molar value. Calls of active or inactive are those of the source. No cut-off for these calls is given here.

T1 sequence (P09382 whole entry): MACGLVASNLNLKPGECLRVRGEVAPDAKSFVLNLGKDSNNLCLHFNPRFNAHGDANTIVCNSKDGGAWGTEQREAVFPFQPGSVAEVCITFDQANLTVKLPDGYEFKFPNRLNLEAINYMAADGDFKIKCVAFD

`CN(C)CCNC(=O)COc1c2cccc1Cc1cccc(c1OCC(=O)NCCN(C)C)Cc1cccc(c1OCC(=O)NCCN(C)C)Cc1cccc(c1OCC(=O)NCCN(C)C)C2` [OTX-008] gave a pKd in [1] of 4.52. For the same compound, the inhibition in experiment [2] is 70%; in experiment [5], 80%; in [6], “Dose-dependent effect”; in experiment [8], 100%; in experiment [11], “Dose-dependent effect”; in [15], 50%. Besides, the inhibition entry is “Dose-dependent effect” in experiment [16], 80% in experiment [18] and 100% in [20]. Besides, the Activity result in [3], in experiment [4], in experiment [7], in experiment [9], in [12] and in experiment [13] was “Dose-dependent effect” each time. Also, the Activity result in [14] is “Dose-dependent effect”; in experiment [17], 50%; in experiment [19] it was 80%. Further, in experiment [10], the inhibition entry was “Active”.

As usually defined, the pKd is the Kd on a negative log10 scale, so that one unit is a factor of ten. A high value points to a small Kd. One may read the inhibition as how much of the control response was suppressed.
